Reference: ChEMBL document CHEMBL1671835, “Discovery of a Potent, S1P3-Sparing Benzothiazole Agonist of Sphingosine-1-Phosphate Receptor 1 (S1P1)” (ACS Med Chem Lett, 2011)
Each block holds one molecule with its values, some of them ahead of it. The source made the active and inactive calls. No cut-off for these calls is given here.

Legend:
Rattus norvegicus [1] = assay: Immunomodulatory activity in po dosed Lewis rat assessed as reduction of circulating lymphocytes count after 24 hrs; format: functional, organism-based
How it was run: (§1)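 Female Lewis rats dosed orally at 0.3, 1.0 or 3.0 mg/kg in 20% captisol, pH 2, N = 5/group. Blood lymphocyte counts and plasma concentration taken 24 h postdose. Compared with vehicle by ANOVA/Dunnett's test, P < 0.05.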

[2] = Mutagenic activity in Salmonella Typhimurium by Ames test; format: toxicity; details: salmonella enterica subsp. enterica serovar typhimurium
[3] = Clearance in Sprague-Dawley rat at 2 mg/kg, iv and 15 mg/kg, po; format: ADME, organism-based; details: in vivo
How it was run: (§2)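 Female Sprague-Dawley rats, N = 3 per route: iv 2 mg/kg in DMSO; po 15 mg/kg in 20% captisol, pH 2. Clearance expressed also as percent of liver blood flow.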

[4] = Half life in Sprague-Dawley rat at 2 mg/kg, iv and 15 mg/kg, po; format: ADME, organism-based; details: in vivo; how it was run: as §2
[5] = Cmax in Sprague-Dawley rat at 100 mg/kg, po qd for 4 days; format: ADME, organism-based; set-up: dose 100 mg/kg, route oral; details: in vivo
Rattus norvegicus [6] = assay: Immunomodulatory activity in Lewis rat assessed as reduction of circulating lymphocytes count at 3 mg/kg, po after 24 hrs relative to control; format: functional; how it was run: as §1
Rattus norvegicus [7] = assay: Immunosuppressive activity in delayed-type hypersensitivity Lewis rat model assessed as reduction of ovalbumin/complete Freund's adjuvant-induced ear swelling at 0.3 mg/kg, po qd for 10 days; format: functional, organism-based; set-up: dose 0.3 mg/kg
How it was run: (§3)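 Female Lewis rats dosed orally once daily for 10 days at 0.1–3.0 mg/kg in 20% captisol, pH 2 (N = 8/group; N = 4 at 3.0 mg/kg). On day 1 rats were immunized with ovalbumin plus complete Freund's adjuvant. One week later ovalbumin was injected intracutaneously into one ear. Ear-thickness change and blood lymphocytes measured 48 h after challenge; compared with vehicle by ANOVA/Dunnett's test.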

[8] = biological target: T1, Sphingosine 1-phosphate receptor 3 (Homo sapiens, UniProt Q99500); assay: Agonist activity at human S1P3 receptor expressed in CHO-K1 cells co-expressing Gq/i5 G-protein assessed as calcium mobilization by FLIPR assay; format: functional, cell-based
How it was run: (§4)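 hS1P3 and Gq/i5 co-transfected into CHO-K1 cells; agonism read as Ca2+ mobilization. Percent efficacy is relative to 0.200 μM S1P, and >top concentration is reported when activity stays under 10% of control. Each value is the mean of at least two determinations.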

Rattus norvegicus [9] = assay: Immunosuppressive activity in delayed-type hypersensitivity Lewis rat model assessed as reduction of ovalbumin/complete Freund's adjuvant-induced ear swelling at 1 to 3 mg/kg, po qd for 10 days; format: functional, organism-based; how it was run: as §3
[10] = Volume of distribution at steady state in Sprague-Dawley rat at 2 mg/kg, iv and 15 mg/kg, po; format: ADME, organism-based; details: in vivo, read-out: Vdss; how it was run: as §2
Rattus norvegicus [11] = assay: Cardiotoxicity in rat assessed as effect on mean arterial pressure at 30 mg/kg, po; format: toxicity, organism-based, Artery; set-up: dose 30 mg/kg, route oral; details: in vivo
How it was run: (§5)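 Telemetered rats given oral doses; heart rate and mean arterial pressure monitored to set a no-effect level.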

Rattus norvegicus [12] = assay: Immunomodulatory activity in Lewis rat assessed as reduction of circulating lymphocytes count at 1 mg/kg, po after 24 hrs relative to control; format: functional; set-up: scale not given: the % may be the effect or the level left; how it was run: as §1
[13] = Volume of distribution at steady state in cynomolgus monkey at 4 mg/kg, iv and 10 mg/kg, po; format: ADME, organism-based, Macaca fascicularis; details: in vivo, read-out: Vdss
How it was run: (§6)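 Male cynomolgus monkeys, N = 3 per route: iv 4 mg/kg in 20% captisol, pH 4; po 10 mg/kg in 20% captisol with 1% pluronic F68 and 1% HPMC, pH 2. Clearance expressed also as percent of liver blood flow.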

[14] = Clearance in cynomolgus monkey at 4 mg/kg, iv and 10 mg/kg, po; format: ADME, organism-based, Macaca fascicularis; details: in vivo; how it was run: as §6
[15] = Inhibition of human cytochrome P450; format: ADME
Cynomolgus monkey = assay: Liver blood flow in cynomolgus monkey at 4 mg/kg, iv and 10 mg/kg, po; format: ADME, organism-based, Macaca fascicularis; details: in vivo; how it was run: as §6
[16] = Mean residence time in cynomolgus monkey at 4 mg/kg, iv and 10 mg/kg, po; format: ADME, organism-based, Macaca fascicularis; details: in vivo; how it was run: as §6
[17] = Half life in cynomolgus monkey at 4 mg/kg, iv and 10 mg/kg, po; format: ADME, organism-based, Macaca fascicularis; details: in vivo; how it was run: as §6
Rattus norvegicus [18] = assay: Immunomodulatory activity in Lewis rat assessed as reduction of circulating lymphocytes count at 0.3 mg/kg, po after 24 hrs relative to control; format: functional; how it was run: as §1
[19] = Fraction unbound in rat plasma at 5 ug/ml by ultracentrifugation analysis; format: ADME, cell-free
How it was run: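 Plasma protein binding determined by ultracentrifugation at 5.0 μg/mL test compound.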

[20] = Oral bioavailability in cynomolgus monkey at 10 mg/kg; format: ADME, organism-based, Macaca fascicularis; details: in vivo; how it was run: as §6
[21] = biological target: T1, Sphingosine 1-phosphate receptor 3; assay: Agonist activity at human S1P3 receptor expressed in CHO-K1 cells co-expressing Gq/i5 G-protein assessed as calcium mobilization by FLIPR assay relative to S1P; format: functional, cell-based; how it was run: as §4
Rattus norvegicus [22] = assay: Cardiotoxicity in rat assessed as effect on heart rate at 30 mg/kg, po; format: toxicity, organism-based; set-up: dose 30 mg/kg, route oral; details: in vivo; how it was run: as §5
[23] = AUC (0 to 24 hrs) in Sprague-Dawley rat at 100 mg/kg, po qd for 4 days; format: ADME, organism-based; set-up: time < 24 hr, dose 100 mg/kg, route oral; details: plasma
[24] = Mean residence time in Sprague-Dawley rat at 2 mg/kg, iv and 15 mg/kg, po; format: ADME, organism-based; details: in vivo; how it was run: as §2
Rattus norvegicus [25] = assay: Liver blood flow in Sprague-Dawley rat at 2 mg/kg, iv and 15 mg/kg, po; format: ADME, organism-based; details: in vivo; how it was run: as §2
[26] = biological target: T2, Sphingosine 1-phosphate receptor 1 (Homo sapiens, UniProt P21453); assay: Agonist activity at human S1P1 receptor expressed in human U2OS cells co-expressing eGFP assessed as receptor internalization after 1 hr relative to 1-(4-(6-benzylbenzofuran-2-yl)-3-fluorobenzyl)azetidine-3-carboxylic acid; format: functional, cell-based
How it was run: (§7)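 hS1P1-GFP fusion expressed in U2OS cells; agonism read as receptor internalization. Percent efficacy is relative to 1.00 μM reference agonist, and >top concentration is reported when activity stays under 10% of control. Each value is the mean of at least two determinations.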

Rattus norvegicus [27] = assay: Toxicity in Sprague-Dawley rat assessed as proconvulsive activity at 100 mg/kg, po qd for 4 days; format: organism-based; set-up: dose 100 mg/kg, route oral; details: in vivo, 96 h
How it was run: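 Sprague-Dawley rats (N = 3) dosed orally at 100 mg/kg once daily for 4 days and observed for proconvulsive activity.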

[28] = Oral bioavailability in Sprague-Dawley rat at 15 mg/kg; format: ADME, organism-based; details: in vivo; how it was run: as §2
[29] = biological target: T2, Sphingosine 1-phosphate receptor 1; assay: Agonist activity at human S1P1 receptor expressed in human U2OS cells co-expressing eGFP assessed as receptor internalization after 1 hr; format: functional, cell-based; how it was run: as §7

T1 sequence (Q99500 whole entry): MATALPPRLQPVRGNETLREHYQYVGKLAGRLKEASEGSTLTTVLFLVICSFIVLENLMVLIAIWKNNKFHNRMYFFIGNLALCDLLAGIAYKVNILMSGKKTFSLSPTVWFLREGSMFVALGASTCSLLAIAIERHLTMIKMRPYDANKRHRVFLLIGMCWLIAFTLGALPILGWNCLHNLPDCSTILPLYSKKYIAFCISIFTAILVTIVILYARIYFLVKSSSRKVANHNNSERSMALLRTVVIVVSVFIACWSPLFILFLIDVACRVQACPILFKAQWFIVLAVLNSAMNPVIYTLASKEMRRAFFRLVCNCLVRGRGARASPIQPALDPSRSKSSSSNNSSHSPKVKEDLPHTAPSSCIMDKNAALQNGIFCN
T2 sequence (P21453 whole entry, the tested form may be a part): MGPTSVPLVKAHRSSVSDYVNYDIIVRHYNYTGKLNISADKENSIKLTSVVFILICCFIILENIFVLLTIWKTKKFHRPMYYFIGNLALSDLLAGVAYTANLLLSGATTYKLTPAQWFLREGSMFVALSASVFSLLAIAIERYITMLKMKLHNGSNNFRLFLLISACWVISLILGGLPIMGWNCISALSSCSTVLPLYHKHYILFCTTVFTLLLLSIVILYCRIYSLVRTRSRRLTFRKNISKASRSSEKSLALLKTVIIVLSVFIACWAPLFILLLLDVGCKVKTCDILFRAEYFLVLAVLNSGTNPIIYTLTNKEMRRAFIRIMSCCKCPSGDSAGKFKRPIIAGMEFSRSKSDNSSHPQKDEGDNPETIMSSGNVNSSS

SMILES: O=C(O)C1CN(Cc2ccc(-c3nc4cc(Cc5cccc(Cl)c5)ccc4s3)c(F)c2)C1
EC50 [8]: 3880 nM
EC50 [29]: 49 nM
Efficacy [21]: 35%
Efficacy [26]: 141%

SMILES: O=C(O)C1CN(Cc2ccc(-c3nc4cc(Cc5ccccc5)ccc4o3)c(F)c2)C1
EC50 [8]: 354 nM
EC50 [29]: 325 nM
Efficacy [21]: 77%
Efficacy [26]: 105%

SMILES: O=C(O)C1CN(Cc2ccc(-c3nc4cc(Cc5c(F)cccc5F)ccc4s3)c(F)c2)C1
EC50 [8]: > 25000 nM
EC50 [29]: 126 nM
Efficacy [26]: 126%

SMILES: O=C(O)C1CN(Cc2ccc(-c3nc4ccc(Cc5ccccc5)cc4[nH]3)c(F)c2)C1
EC50 [8]: > 25000 nM
EC50 [29]: > 6250 nM

SMILES: O=C(O)C1CN(Cc2ccc(-c3nc4cc(Cc5ccc(F)cc5)ccc4s3)c(F)c2)C1
EC50 [8]: 1910 nM
EC50 [29]: 33 nM
Efficacy [21]: 37%
Efficacy [26]: 129%

SMILES: Cc1ccc(Cc2ccc3sc(-c4ccc(CN5CC(C(=O)O)C5)cc4F)nc3c2)cc1
EC50 [8]: 1800 nM
EC50 [29]: 77 nM
Efficacy [21]: 17%
Efficacy [26]: 132%

SMILES: O=C(O)C1CN(Cc2ccc(-c3nc4cc(Cc5ccccc5)ccc4s3)c(F)c2)C1
EC50 [29]: 42 nM
Efficacy [21]: 24%

SMILES: Cc1ccccc1Cc1ccc2sc(-c3ccc(CN4CC(C(=O)O)C4)cc3F)nc2c1
EC50 [8]: 2440 nM
Activity (Rattus norvegicus [12]): 63%
EC50 [29]: 26 nM
Efficacy [21]: 40%
Efficacy [26]: 118%

SMILES: O=C(O)C1CN(Cc2ccc(-c3nc4cc(Cc5ccccc5Cl)ccc4s3)c(F)c2)C1
EC50 [8]: 4880 nM
Activity (Rattus norvegicus [12]): 63%
EC50 [29]: 42 nM
Efficacy [21]: 41%
Efficacy [26]: 121%

Further lines, with some results ahead:

clearance [3]: 5.5 mL/min/kg
half-life [4]: 7.5 h
Cmax [5]: 49000 ng/mL
EC50 [8]: 3470 nM
Vd [10]: 3.3 L/kg
Vd [13]: 1.6 L/kg
clearance [14]: 8.33 mL/min/kg
inhibition (INH) [15]: Not Active
LBF (Cynomolgus monkey): 19%
MRT [16]: 3.3 h
half-life [17]: 35.2 h
fraction unbound at 5 ug/ml [19]: 0.021
bioavailability [20]: 23%
Efficacy [21]: 14%
AUC at 24 h [23]: 987 µg·h/mL
MRT [24]: 10 h
LBF (Rattus norvegicus [25]): 10%
Efficacy [26]: 115%
bioavailability [28]: 68%
SMILES: O=C(O)C1CN(Cc2ccc(-c3nc4cc(Cc5ccccc5F)ccc4s3)c(F)c2)C1
Efficacy (Rattus norvegicus [1]): Dose-dependent effect
Activity [2]: Non-toxic
Efficacy (Rattus norvegicus [6]): 74%
Efficacy (Rattus norvegicus [7]): Active
Efficacy (Rattus norvegicus [9]): Active
Activity (Rattus norvegicus [11]): Non-toxic
Activity (Rattus norvegicus [12]): 63%
Efficacy (Rattus norvegicus [18]): 34%
Activity (Rattus norvegicus [22]): Non-toxic
Activity (Rattus norvegicus [27]): Non-toxic

EC50 [8]: > 2500 nM
EC50 [29]: 54 nM
Efficacy [26]: 92%
SMILES: Cc1cccc(Cc2ccc3sc(-c4ccc(CN5CC(C(=O)O)C5)cc4F)nc3c2)c1

EC50 [8]: > 25000 nM
EC50 [29]: 6720 nM
Efficacy [26]: 115%
SMILES: O=C(O)C1CN(Cc2ccc(-c3cn4cc(Cc5ccccc5)ccc4n3)c(F)c2)C1

EC50 [8]: 542 nM
EC50 [29]: 94 nM
Efficacy [21]: 87%
Efficacy [26]: 108%
SMILES: O=C(O)C1CN(Cc2ccc(-c3nc4ccc(Cc5ccccc5)cc4o3)c(F)c2)C1

EC50 [8]: 1730 nM
fraction unbound at 5 ug/ml [19]: 0.015
Efficacy [21]: 42%
Efficacy [26]: 96%
SMILES: O=C(O)C1CN(Cc2ccc(-c3cc4cc(Cc5ccccc5)ccc4o3)c(F)c2)C1

EC50 [8]: 1110 nM
EC50 [29]: 2890 nM
Efficacy [21]: 43%
Efficacy [26]: 53%
SMILES: O=C(O)C1CN(Cc2ccc(-n3cc4cc(Cc5ccccc5)ccc4n3)c(F)c2)C1

EC50 [8]: 2710 nM
EC50 [29]: 1810 nM
Efficacy [21]: 48%
Efficacy [26]: 100%
SMILES: O=C(O)C1CN(Cc2ccc(-n3cc4ccc(Cc5ccccc5)cc4n3)c(F)c2)C1

EC50 [8]: 687 nM
EC50 [29]: 21 nM
Efficacy [21]: 22%
Efficacy [26]: 138%
SMILES: O=C(O)C1CN(Cc2ccc(-c3nc4cc(Cc5cccc(F)c5)ccc4s3)c(F)c2)C1

EC50 [8]: > 25000 nM
EC50 [29]: 159 nM
Efficacy [26]: 117%
SMILES: O=C(O)C1CN(Cc2ccc(-c3nc4cc(Cc5ccc(Cl)cc5)ccc4s3)c(F)c2)C1

Efficacy [21]: 50%
Efficacy [26]: 84%
SMILES: O=C(O)C1CN(Cc2ccc(-c3nc4ccc(Cc5ccccc5)cc4s3)c(F)c2)C1

EC50 [8]: 967 nM
EC50 [29]: 30 nM
Efficacy [21]: 19%
Efficacy [26]: 151%
SMILES: O=C(O)C1CN(Cc2ccc(-c3nc4cc(Cc5ccc(F)c(F)c5)ccc4s3)c(F)c2)C1

EC50 [8]: 1200 nM
EC50 [29]: 42 nM
Efficacy [21]: 24%
Efficacy [26]: 186%
SMILES: O=C(O)C1CN(Cc2ccc(-c3nc4cc(Cc5ccc(F)cc5F)ccc4s3)c(F)c2)C1

EC50 [8]: 6090 nM
EC50 [29]: 741 nM
Efficacy [21]: 50%
Efficacy [26]: 110%
SMILES: O=C(O)C1CN(Cc2ccc(-c3cn4ccc(Cc5ccccc5)cc4n3)c(F)c2)C1

EC50 [8]: 679 nM
EC50 [29]: 13 nM
Efficacy [21]: 42%
SMILES: O=C(O)C1CN(Cc2ccc(-c3cc4ccc(Cc5ccccc5)cc4o3)c(F)c2)C1
